Laboratory results published in ChEMBL document CHEMBL1759852, “A comparative study of proapoptotic potential of cyano analogues of boswellic acid and 11-keto-boswellic acid” (Eur J Med Chem, 2011).
The source made the active and inactive calls. No cut-off for these calls is given here.

Tests used:
HL-60 [1] = assay: Induction of apoptosis in human HL60 cells assessed as DNA ladder formation at 4 uM after 9 hrs by agarose gel electrophoresis; assay type: functional, cell-based
HL-60 [2] = assay: Induction of apoptosis in human HL60 cells assessed as early apoptotic cells at 4 uM after 6 hrs using Annexin-V-FITC/propidium iodide staining by flow cytometry (reference value: 6%); assay type: functional
How it was run: (§1)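 HL-60 cells (1 × 10^6/ml) treated 6 h at varied concentrations; camptothecin 4 μM 6 h positive control. AnnexinV-FITC and propidium iodide staining per kit; FL-1 versus FL-2 flow cytometry with quadrant statistics for apoptotic and necrotic populations; representative of three experiments.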

HL-60 [3] = assay: Induction of apoptosis in human HL60 cells assessed as late apoptotic cells at 4 uM after 6 hrs using Annexin-V-FITC/propidium iodide staining by flow cytometry (reference value: 1%); assay type: functional; how it was run: as §1
HL-60 [4] = assay: Cell cycle arrest in human HL60 cells assessed as accumulation at sub-G1 phase at 4 uM after 18 hrs by flow cytometry relative to control

Question: With `CC[C@@]1(O)C(=O)OCc2c1cc1n(c2=O)Cc2cc3ccccc3nc2-1` [CAMPTOTHECIN] as the compound, how does the Activity (HL-60 [1]) read?
Answer: Active

Question: What about the Activity (HL-60 [2]) of the same compound?
Answer: 35%

Question: And the Activity (HL-60 [3])?
Answer: 4%

Question: And the Activity (HL-60 [4])?
Answer: 96%
